Results taken from ChEMBL document CHEMBL3352437, “Novel 3,5-bis(arylidene)-4-oxo-1-piperidinyl dimers: structure-activity relationships and potent antileukemic and antilymphoma cytotoxicity” (Eur J Med Chem, 2014).

system: K562; test: Antileukemic activity against human K562 cells assessed as inhibition of tumor growth after 24 hrs; assay type: functional, cell-based; details: K562, 24 h

SMILES | IC50 [nM]
O=C1/C(=C/c2ccc(F)cc2)CN(C(=O)C(=O)N2C/C(=C\c3ccc(F)cc3)C(=O)/C(=C/c3ccc(F)cc3)C2)C/C1=C\c1ccc(F)cc1 | 280

system: COLO 205; test: Cytotoxicity against human COLO205 cells assessed as inhibition of tumor growth after 24 hrs; assay type: functional, cell-based; details: COLO 205, 24 h

SMILES | IC50 [nM]
O=C1/C(=C/c2ccc(F)cc2)CN(C(=O)C(=O)N2C/C(=C\c3ccc(F)cc3)C(=O)/C(=C/c3ccc(F)cc3)C2)C/C1=C\c1ccc(F)cc1 | 630

system: BJAB; test: Cytotoxicity against human BJAB cells assessed as dead cells at 1 uM after 24 hrs; assay type: functional; details: not given
In short: (§1)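 Dienones added as DMSO solutions to cells in RPMI medium and incubated 24 h at 37°C. Cytotoxicity was scored as cell-membrane disruption by propidium iodide staining and expressed as percentage of dead cells, averaged over three independent experiments.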

SMILES | Activity [%]
O=C1/C(=C/c2ccc(F)cc2)CN(C(=O)C(=O)N2C/C(=C\c3ccc(F)cc3)C(=O)/C(=C/c3ccc(F)cc3)C2)C/C1=C\c1ccc(F)cc1 | 61.8

system: not listed separately; test: Cytotoxicity against human 22Rvl cells assessed as dead cells at 1 uM after 24 hrs; assay type: functional; details: not given; in short: as §1

SMILES | Activity [%]
O=C1/C(=C/c2ccc(F)cc2)CN(C(=O)C(=O)N2C/C(=C\c3ccc(F)cc3)C(=O)/C(=C/c3ccc(F)cc3)C2)C/C1=C\c1ccc(F)cc1 | 30.1

system: Raji; test: Cytotoxicity against human Raji cells assessed as dead cells at 1 uM after 24 hrs; assay type: functional; details: not given; in short: as §1

SMILES | Activity [%]
O=C1/C(=C/c2ccc(F)cc2)CN(C(=O)C(=O)N2C/C(=C\c3ccc(F)cc3)C(=O)/C(=C/c3ccc(F)cc3)C2)C/C1=C\c1ccc(F)cc1 | 33.5

system: not listed separately; test: Cytotoxicity against human MOLT3 cells assessed as dead cells at 1 uM after 24 hrs; assay type: functional, MOLT-3; details: not given; in short: as §1

SMILES | Activity [%]
O=C1/C(=C/c2ccc(F)cc2)CN(C(=O)C(=O)N2C/C(=C\c3ccc(F)cc3)C(=O)/C(=C/c3ccc(F)cc3)C2)C/C1=C\c1ccc(F)cc1 | 3.1

system: CCRF-CEM; test: Antiproliferative activity against human CEM cells after 72 hrs by coulter counting analysis; assay type: functional, cell-based; details: not given
In short: (§2)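 Cells exposed to a range of concentrations in RPMI 1640 at 37°C for 72 h. Surviving cells counted by Coulter counter. IC50 taken from concentration-response curves, mean ± SD of at least three independent experiments.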

SMILES | IC50 [nM]
O=C1/C(=C/c2ccc(F)cc2)CN(C(=O)C(=O)N2C/C(=C\c3ccc(F)cc3)C(=O)/C(=C/c3ccc(F)cc3)C2)C/C1=C\c1ccc(F)cc1 | 221

system: HeLa; test: Antiproliferative activity against human HeLa cells after 72 hrs by coulter counting analysis; assay type: functional, cell-based; details: not given; in short: as §2

SMILES | IC50 [nM]
O=C1/C(=C/c2ccc(F)cc2)CN(C(=O)C(=O)N2C/C(=C\c3ccc(F)cc3)C(=O)/C(=C/c3ccc(F)cc3)C2)C/C1=C\c1ccc(F)cc1 | 388

system: SW-620; test: Cytotoxicity against human SW620 cells assessed as inhibition of tumor growth after 24 hrs; assay type: functional, cell-based; details: SW-620, 24 h

SMILES | IC50 [nM]
O=C1/C(=C/c2ccc(F)cc2)CN(C(=O)C(=O)N2C/C(=C\c3ccc(F)cc3)C(=O)/C(=C/c3ccc(F)cc3)C2)C/C1=C\c1ccc(F)cc1 | 320

system: HL-60(TB); test: Antileukemic activity against human HL-60(TB) cells assessed as inhibition of tumor growth after 24 hrs; assay type: functional, cell-based; details: HL-60, 24 h

SMILES | IC50 [nM]
O=C1/C(=C/c2ccc(F)cc2)CN(C(=O)C(=O)N2C/C(=C\c3ccc(F)cc3)C(=O)/C(=C/c3ccc(F)cc3)C2)C/C1=C\c1ccc(F)cc1 | 1120

system: HS27; test: Cytotoxicity against human HS27 cells assessed as dead cells at 1 uM after 24 hrs; assay type: cell-based; details: hs27, 24 h
In short: (§3)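 Compounds added from DMSO solutions to cells in medium (RPMI; DMEM for Hs-27 fibroblasts) and incubated 24 h at 37°C. Membrane disruption scored by propidium iodide uptake. Result is percentage of dead cells, average of three independent experiments.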

SMILES | Activity [%]
O=C1/C(=C/c2ccc(F)cc2)CN(C(=O)C(=O)N2C/C(=C\c3ccc(F)cc3)C(=O)/C(=C/c3ccc(F)cc3)C2)C/C1=C\c1ccc(F)cc1 | 0.6

system: not listed separately; test: Cytotoxicity against human MDA231 cells assessed as dead cells at 1 uM after 24 hrs; assay type: functional, MDA-MB-231; details: not given; in short: as §1

SMILES | Activity [%]
O=C1/C(=C/c2ccc(F)cc2)CN(C(=O)C(=O)N2C/C(=C\c3ccc(F)cc3)C(=O)/C(=C/c3ccc(F)cc3)C2)C/C1=C\c1ccc(F)cc1 | 5.5

system: LAPC4; test: Cytotoxicity against human LAPC4 cells assessed as dead cells at 1 uM after 24 hrs; assay type: functional; details: not given; in short: as §1

SMILES | Activity [%]
O=C1/C(=C/c2ccc(F)cc2)CN(C(=O)C(=O)N2C/C(=C\c3ccc(F)cc3)C(=O)/C(=C/c3ccc(F)cc3)C2)C/C1=C\c1ccc(F)cc1 | 11.3

system: L1210; test: Antiproliferative activity against mouse L1210 cells after 72 hrs by coulter counting analysis; assay type: functional, cell-based; details: L1210, 72 h

SMILES | IC50 [nM]
O=C1/C(=C/c2ccc(F)cc2)CN(C(=O)C(=O)N2C/C(=C\c3ccc(F)cc3)C(=O)/C(=C/c3ccc(F)cc3)C2)C/C1=C\c1ccc(F)cc1 | 422

system: Jurkat; test: Cytotoxicity against human Jurkat cells assessed as dead cells at 1 uM after 24 hrs; assay type: functional; details: not given; in short: as §1

SMILES | Activity [%]
O=C1/C(=C/c2ccc(F)cc2)CN(C(=O)C(=O)N2C/C(=C\c3ccc(F)cc3)C(=O)/C(=C/c3ccc(F)cc3)C2)C/C1=C\c1ccc(F)cc1 | 87.8

system: Ramos; test: Cytotoxicity against human Ramos cells assessed as dead cells at 1 uM after 24 hrs; assay type: functional; details: not given; in short: as §1

SMILES | Activity [%]
O=C1/C(=C/c2ccc(F)cc2)CN(C(=O)C(=O)N2C/C(=C\c3ccc(F)cc3)C(=O)/C(=C/c3ccc(F)cc3)C2)C/C1=C\c1ccc(F)cc1 | 53.3

system: not listed separately; test: Antileukemic activity against human RPMI8226 cells assessed as inhibition of tumor growth after 24 hrs; assay type: functional, cell-based; details: rpmi-8226

SMILES | IC50 [nM]
O=C1/C(=C/c2ccc(F)cc2)CN(C(=O)C(=O)N2C/C(=C\c3ccc(F)cc3)C(=O)/C(=C/c3ccc(F)cc3)C2)C/C1=C\c1ccc(F)cc1 | 120

system: MCF7; test: Cytotoxicity against human MCF7 cells assessed as dead cells at 1 uM after 24 hrs; assay type: functional; details: not given; in short: as §1

SMILES | Activity [%]
O=C1/C(=C/c2ccc(F)cc2)CN(C(=O)C(=O)N2C/C(=C\c3ccc(F)cc3)C(=O)/C(=C/c3ccc(F)cc3)C2)C/C1=C\c1ccc(F)cc1 | 16.2

system: not listed separately; test: Cytotoxicity against human NCI60 cells assessed as inhibition of tumor growth after 24 hrs; assay type: functional, cell-based; details: NCI60, 24 h

SMILES | IC50 [nM]
O=C1/C(=C/c2ccc(F)cc2)CN(C(=O)C(=O)N2C/C(=C\c3ccc(F)cc3)C(=O)/C(=C/c3ccc(F)cc3)C2)C/C1=C\c1ccc(F)cc1 | 580

system: YT; test: Cytotoxicity against human YT cells assessed as dead cells at 1 uM after 24 hrs; assay type: functional; details: not given; in short: as §1

SMILES | Activity [%]
O=C1/C(=C/c2ccc(F)cc2)CN(C(=O)C(=O)N2C/C(=C\c3ccc(F)cc3)C(=O)/C(=C/c3ccc(F)cc3)C2)C/C1=C\c1ccc(F)cc1 | 17.1

system: DU-145; test: Cytotoxicity against human DU145 cells assessed as dead cells at 1 uM after 24 hrs; assay type: functional; details: not given; in short: as §1

SMILES | Activity [%]
O=C1/C(=C/c2ccc(F)cc2)CN(C(=O)C(=O)N2C/C(=C\c3ccc(F)cc3)C(=O)/C(=C/c3ccc(F)cc3)C2)C/C1=C\c1ccc(F)cc1 | 15.2

system: EL4; test: Cytotoxicity against mouse EL4 cells assessed as dead cells at 1 uM after 24 hrs; assay type: functional; details: not given; in short: as §1

SMILES | Activity [%]
O=C1/C(=C/c2ccc(F)cc2)CN(C(=O)C(=O)N2C/C(=C\c3ccc(F)cc3)C(=O)/C(=C/c3ccc(F)cc3)C2)C/C1=C\c1ccc(F)cc1 | 34.7

system: KM12; test: Cytotoxicity against human KM12 cells assessed as inhibition of tumor growth after 24 hrs; assay type: functional, cell-based; details: KM12, 24 h

SMILES | IC50 [nM]
O=C1/C(=C/c2ccc(F)cc2)CN(C(=O)C(=O)N2C/C(=C\c3ccc(F)cc3)C(=O)/C(=C/c3ccc(F)cc3)C2)C/C1=C\c1ccc(F)cc1 | 300

system: HCC 2998; test: Cytotoxicity against human HCC2998 cells assessed as inhibition of tumor growth after 24 hrs; assay type: functional, cell-based; details: HCC 2998, 24 h

SMILES | IC50 [nM]
O=C1/C(=C/c2ccc(F)cc2)CN(C(=O)C(=O)N2C/C(=C\c3ccc(F)cc3)C(=O)/C(=C/c3ccc(F)cc3)C2)C/C1=C\c1ccc(F)cc1 | 620

system: HCC70; test: Cytotoxicity against human HCC70 cells assessed as dead cells at 1 uM after 24 hrs; assay type: functional; details: not given; in short: as §1

SMILES | Activity [%]
O=C1/C(=C/c2ccc(F)cc2)CN(C(=O)C(=O)N2C/C(=C\c3ccc(F)cc3)C(=O)/C(=C/c3ccc(F)cc3)C2)C/C1=C\c1ccc(F)cc1 | 6.6

system: not listed separately; test: Antiproliferative activity against human Molt4/C8 cells after 72 hrs by coulter counting analysis; assay type: functional, cell-based; details: MOLT-4, 72 h; in short: as §2

SMILES | IC50 [nM]
O=C1/C(=C/c2ccc(F)cc2)CN(C(=O)C(=O)N2C/C(=C\c3ccc(F)cc3)C(=O)/C(=C/c3ccc(F)cc3)C2)C/C1=C\c1ccc(F)cc1 | 83

system: CCRF-CEM; test: Cytotoxicity against human CEM cells assessed as dead cells at 1 uM after 24 hrs; assay type: functional; details: not given; in short: as §1

SMILES | Activity [%]
O=C1/C(=C/c2ccc(F)cc2)CN(C(=O)C(=O)N2C/C(=C\c3ccc(F)cc3)C(=O)/C(=C/c3ccc(F)cc3)C2)C/C1=C\c1ccc(F)cc1 | 85.3

system: not listed separately; test: Cytotoxicity against human HuT-102 cells assessed as dead cells at 1 uM after 24 hrs; assay type: functional; details: not given; in short: as §1

SMILES | Activity [%]
O=C1/C(=C/c2ccc(F)cc2)CN(C(=O)C(=O)N2C/C(=C\c3ccc(F)cc3)C(=O)/C(=C/c3ccc(F)cc3)C2)C/C1=C\c1ccc(F)cc1 | 64.4

system: not listed separately; test: Cytotoxicity against human MCF10A cells assessed as dead cells at 1 uM after 24 hrs; assay type: cell-based; details: mcf-10a; in short: as §3

SMILES | Activity [%]
O=C1/C(=C/c2ccc(F)cc2)CN(C(=O)C(=O)N2C/C(=C\c3ccc(F)cc3)C(=O)/C(=C/c3ccc(F)cc3)C2)C/C1=C\c1ccc(F)cc1 | 7.7

system: not listed separately; test: Cytotoxicity against human NALM6 cells assessed as dead cells at 1 uM after 24 hrs; assay type: functional, NALM-6; details: not given; in short: as §1

SMILES | Activity [%]
O=C1/C(=C/c2ccc(F)cc2)CN(C(=O)C(=O)N2C/C(=C\c3ccc(F)cc3)C(=O)/C(=C/c3ccc(F)cc3)C2)C/C1=C\c1ccc(F)cc1 | 61.6

system: not listed separately; test: Cytotoxicity against human SupT1 cells assessed as dead cells at 1 uM after 24 hrs; assay type: functional, SUP-T1; details: not given; in short: as §1

SMILES | Activity [%]
O=C1/C(=C/c2ccc(F)cc2)CN(C(=O)C(=O)N2C/C(=C\c3ccc(F)cc3)C(=O)/C(=C/c3ccc(F)cc3)C2)C/C1=C\c1ccc(F)cc1 | 35.6

system: not listed separately; test: Cytotoxicity against human HCT15 cells assessed as inhibition of tumor growth after 24 hrs; assay type: functional, cell-based; details: HCT-15, 24 h

SMILES | IC50 [nM]
O=C1/C(=C/c2ccc(F)cc2)CN(C(=O)C(=O)N2C/C(=C\c3ccc(F)cc3)C(=O)/C(=C/c3ccc(F)cc3)C2)C/C1=C\c1ccc(F)cc1 | 160

system: SR; test: Antileukemic activity against human SR cells assessed as inhibition of tumor growth after 24 hrs; assay type: functional, cell-based; details: not given

SMILES | IC50 [nM]
O=C1/C(=C/c2ccc(F)cc2)CN(C(=O)C(=O)N2C/C(=C\c3ccc(F)cc3)C(=O)/C(=C/c3ccc(F)cc3)C2)C/C1=C\c1ccc(F)cc1 | 160
